Structures are written as SMILES.

The nature of data set [1]: Protein-bound tracer in plasma. Format: in vivo, cynomolgus monkey. The note with it: range over the time points of the study. In outline:
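Arterial plasma was sampled after injection of the fluorine-18 labelled test compound during a baseline microPET study in a cynomolgus monkey. Samples spanned 1 to 180 min post-injection. The percentage of tracer bound to plasma protein was determined at each time point. The same samples underwent radio-HPLC metabolite analysis.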

The test system of data set [2] is SERT. Kind of data set: HRRT PET baseline study in awake rhesus monkey. Format: in vivo.
Data set [3] concerns SERT. Description: MicroPET baseline regional brain uptake in anesthetized cynomolgus monkeys. Format: in vivo, cynomolgus monkey.

In the case of `O=C(OCC[18F])C1C2CCC(CC1c1cccc(/C=C\I)c1)N2` (stereo not drawn) [[^18F]1, 2β-Carbo(2-[^18F]fluoroethoxy)-3β-(3′-((Z)-2-iodoethenyl)phenyl)nortropane], the “percentage of protein-bound tracer in plasma” value in data set [1] is reported as 5.6 - 8.5%. In data set [2] (awake rhesus), the “time of peak uptake, caudate” value worked out at 45 min; the “time of peak uptake, cerebellum” value amounted to 45 min; the “time of peak uptake, medulla” value is 35 min; the “time of peak uptake, midbrain” value was determined as 45 min. In data set [2] (awake rhesus), the “time of peak uptake, pons” value was determined as 85 min; the “time of peak uptake, putamen” value is recorded as 45 min; the “time of peak uptake, thalamus” value was 45 min. The “time of peak uptake in thalamus, putamen, midbrain, and caudate” value in data set [2] (awake rhesus monkey) is ~ 45 min. Besides, in data set [3] (anesthetized), the “time of peak uptake, caudate” value was 55 min; the “time of peak uptake, cerebellum” value is listed as ~ 27 min; the “time of peak uptake, medulla” value worked out at 35 min; the “time of peak uptake, midbrain” value stood at 45 min. In data set [3] (anesthetized), the “time of peak uptake, pons” value was 45 min; the “time of peak uptake, putamen” value was found to be 45 min; the “time of peak uptake, thalamus” value is given as 45 min. Besides, in data set [3] (anesthetized cynomolgus monkey), the “time at which uptake ratios stabilize” value was ~ 175 minutes, the “time at which washout from the SERT-rich brain regions begins” value is given as ~ 65 minutes and the “time at which washout from the cerebellum begins” value is ~ 27 minutes.

For `O=C(OCC[18F])C1C2CCC(CC1c1cccc(/C=C\Br)c1)N2` (stereo not drawn) [[^18F]2, 2β-Carbo(2-[^18F]fluoroethoxy)-3β-(3′-((Z)-2-bromoethenyl)phenyl)nortropane], the “time of peak uptake, cerebellum” value in data set [3] (anesthetized) is given as ~ 30 min. The “time of peak uptake in the SERT-rich brain regions” value in data set [3] (anesthetized cynomolgus monkey) was 55 to 65 min.

Regarding `O=C(OCCC[18F])C1C2CCC(CC1c1cccc(/C=C\Br)c1)N2` (stereo not drawn) [[^18F]4, 2β-Carbo(3-[^18F]fluoropropoxy)-3β-(3′-((Z)-2-bromoethenyl)phenyl)nortropane], in data set [3] (anesthetized cynomolgus monkey), the “time of peak uptake in the SERT-rich brain regions” value fell in the range of 35 to 45 min.

Values taken from publication PMC2668213 (Journal of medicinal chemistry, 2008).
